The record followed here is ChEMBL document CHEMBL1142384, “Gamma-carboline derivatives with anti-bovine viral diarrhea virus (BVDV) activity” (Bioorg Med Chem, 2008).

One series concerns HL-60. Put plainly: Growth inhibition of human HL60 cells. It is filed as functional, cell-based.
The nature of series [1]: Cytotoxicity against mock-infected MDBK cells by LDH method. The note with it: cattle. In kind it is cell-based, Bos taurus. Summed up: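 Mock-infected MDBK cells (1 × 10^4 cells/well) incubated at 37 °C with various compound concentrations for 3 days. Viability measured by the LDH method.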
Series [2] concerns Bovine viral diarrhea virus 1. Put plainly: Antiviral activity against BVDV infected in MDBK cells assessed as reduction in viral induced cell destruction by MTT assay. In kind it is functional, organism-based. The note with it: Bovine viral diarrhea virus isolates and strains. A digest of the protocol:
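BVDV (Nose strain) infected MDBK cells (1 × 10^4 cells/well) at multiplicity of infection 0.01. Cells incubated at 37 °C with various compound concentrations for 3 days. Viability of infected cells read by MTT.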
In general terms: Tetrazolium dyes change colour on reduction, which living cells bring about.

Series [3] in a line: Selectivity index, ratio of CC50 for MDBK cells to EC50 for BVDV infected in MDBK cells. In kind it is functional. A digest of the protocol: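 MDBK cells (1 × 10^4/well) were infected with BVDV Nose strain at MOI 0.01, or mock-infected, and held at 37 °C with various compound concentrations for 3 days. EC50 was taken from the reduction of virus-induced cell destruction, measured as MTT viability of infected cells. CC50 was taken from the reduction of viable cell number, measured by LDH in mock-infected cells. SI = CC50/EC50.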

Broadly, the IC50 is the concentration that gives 50% inhibition. Low readings indicate greater potency in that assay, high ones weaker potency in that assay. By CC50 is commonly meant the concentration at which the toxic effect on the cells reaches its halfway point. The term EC50 denotes the concentration at which the effect is half-maximal.

`c1ccc2c(c1)[nH]c1ccncc12`: in the series with HL-60, the IC50 was determined as 11.4 µM. The midpoint of cytotoxicity in series [1], the CC50, lay at 40 µM. Further, the EC50 in series [2] came out at 2 µM.

As to `c1ccc2c(c1)[nH]c1cccnc12`, in series [1], the CC50 was > 100 µM. Moreover, the EC50 in series [2] was > 100 µM.

Compound `CCn1c2ccccc2c2cnccc21` had a CC50 in series [1] of 29 µM. In series [2], the EC50 stood at 2 µM.

`Cc1nccc2[nH]c3ccccc3c12`: the IC50 with HL-60 is 15.3 µM. The “Ratio CC50/EC50” value in series [3] is reported as 16.7. In series [1], this compound registered a CC50 of 9.7 µM. Further, the EC50 in series [2] came out at 0.58 µM.

Consider `Cn1c2ccccc2c2cnccc21`, for which the “Ratio CC50/EC50” value in series [3] was 111.5. The same compound registered a CC50 in series [1] of 29 µM. In addition, the EC50 in series [2] came out at 0.26 µM.

Take `c1ccc2c(c1)[nH]c1ncccc12`: in series [1], the CC50 is > 100 µM. Further, the concentration for a half-maximal effect (EC50) in series [2] was 93 µM.

For `Cc1cccc2c1[nH]c1ccncc12`, in series [3], the “Ratio CC50/EC50” value is on record as 14.1. Further, in series [1], it took 24 µM to reach half-maximal cytotoxicity (CC50). For the same compound, the EC50 in series [2] is 1.7 µM.

As for `Cc1cc2[nH]c3ccccc3c2cn1`, the “Ratio CC50/EC50” value in series [3] is 31.8. For the same compound, half-maximal cytotoxicity in series [1] (CC50) was put at 70 µM. In addition, in series [2], the EC50 stood at 2.2 µM.

With `CCCn1c2ccccc2c2cnccc21`, the CC50 in series [1] turned out to be 26 µM. Further, the EC50 in series [2] worked out at 8.2 µM.

As for `CC(C)n1c2ccccc2c2cnccc21`, the midpoint of cytotoxicity in series [1], the CC50, lay at 30 µM. For the same compound, the EC50 in series [2] was determined as 11 µM.

Consider `Cc1ccc2c(c1)[nH]c1ccncc12`, for which the “Ratio CC50/EC50” value in series [3] amounted to 21.8. The same compound yielded a CC50 in series [1] of 24 µM. Besides, the EC50 in series [2] was 1.1 µM.

As to `Cc1ccc2[nH]c3ccncc3c2c1`, the “Ratio CC50/EC50” value in series [3] amounted to 4. The CC50 in series [1] was 12 µM. In addition, the EC50 in series [2] was determined as 3 µM.

Turning to `c1ccc(Cn2c3ccccc3c3cnccc32)cc1`, in series [1], half-maximal cytotoxicity (CC50) was put at 11 µM. Also, in series [2], the EC50 amounted to 8.7 µM.

Compound `CCCCn1c2ccccc2c2cnccc21` gave a CC50 in series [1] of 14 µM. For the same compound, in series [2], the EC50 was 9.2 µM.

On to `Cc1cccc2[nH]c3ccncc3c12`, for which the “Ratio CC50/EC50” value in series [3] is listed as 13.3. It took 16 µM to reach half-maximal cytotoxicity in series [1] (CC50). For the same compound, the EC50 in series [2] amounted to 1.2 µM.

Turning to `CCCCCCn1c2ccccc2c2cnccc21`, in series [1], the CC50 worked out at 7.4 µM. In series [2], the EC50 is > 7.4 µM.

On to `Cn1ccc2nc3ccccc3c-2c1`, for which the “Ratio CC50/EC50” value in series [3] is listed as 15.1. The CC50 in series [1] came out at 65 µM. Moreover, in series [2], the EC50 worked out at 4.3 µM.

`Cc1cncc2c1[nH]c1ccccc12`: the “Ratio CC50/EC50” value in series [3] is listed as 38.2. This compound also gave a CC50 in series [1] of 21 µM. For the same compound, the EC50 in series [2] was 0.55 µM.

On to `CCN(CC)CCn1c2ccccc2c2cnccc21`, for which the CC50 in series [1] stood at 10 µM. Moreover, the EC50 in series [2] turned out to be 8.9 µM.

For the compound `c1ccc2c(c1)[nH]c1ccccc12` [CARBAZOLE], the CC50 in series [1] is > 100 µM. The EC50 in series [2] was 64 µM.

In the case of `c1ccc2c(c1)oc1ccccc12` [DIBENZOFURAN], the CC50 in series [1] is > 100 µM. Moreover, in series [2], the EC50 was 58 µM.

Turning to `c1ccc2c(c1)Cc1ccccc1-2` [FLUORENE], in series [1], the CC50 was > 100 µM. Also, the EC50 in series [2] amounted to 71 µM.

The compound `c1ccc2c(c1)[nH]c1cnccc12` [NORHARMANE] showed a CC50 in series [1] of 78 µM. The EC50 in series [2] was 8.8 µM.
